Measurements taken from ChEMBL document CHEMBL1135836, “Cyclodextrin-derived host molecules as reversal agents for the neuromuscular blocker rocuronium bromide: synthesis and structure-activity relationships” (J Med Chem, 2002).

Tests used:
Format in all cases: functional
Felis catus [1] = assay: Percentage of maximum change in blood pressure in anesthetized cat dosed at 0.2 umol/kg (by bolus injection)
Summary of the method: (§1)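 Anaesthetized cats, left for 1 h after surgery to stabilize. Tibialis anterior twitch was evoked via the sciatic nerve with supramaximal 0.25 ms pulses at 0.1 Hz. Rocuronium in phosphate buffer (pH 4) was infused continuously (10.24 ± 1.31 nmol kg-1 min-1). Increasing doses of agent in saline were then given as iv boluses while mean arterial blood pressure and heart rate were recorded; means of three independent experiments.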

Felis catus [2] = assay: Percentage of maximum change in blood pressure in anesthetized cat dosed at 0.4 umol/kg (by bolus injection); summary of the method: as §1
Felis catus [3] = assay: Percentage of maximum change in blood pressure in anesthetized cat dosed at 0.6 umol/kg (by bolus injection); summary of the method: as §1
Felis catus [4] = assay: Percentage of maximum change in blood pressure in anesthetized cat dosed at 0.8 umol/kg (by bolus injection); summary of the method: as §1
Felis catus [5] = assay: % of maximum change of decrease in HR by vagal stimulation in anesthetized cat at 0.2umol/kg, by bolus injection
Felis catus [6] = assay: % of maximum change of decrease in HR by vagal stimulation in anesthetized cat at 0.4umol/kg, by bolus injection
Cavia porcellus [7] = assay: In vivo reversal activity versus ~90% block by rocuronium in guinea pig
Summary of the method: (§2)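 Male Dunkin-Hartley guinea pigs (600-900 g), anaesthetized ip with pentobarbitone 10 mg/kg plus urethane 1000 mg/kg, tracheotomized and ventilated. Continuous iv rocuronium infusion (~10 nmol kg-1 min-1) was raised to a steady 85-90% block. Increasing iv doses of agent were given cumulatively. ED50 = 50% recovery versus preblock twitch, by regression. Mean ± SEM of at least two experiments, or one.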

Felis catus [8] = assay: Percentage of maximum change in blood pressure in anesthetized cat dosed at 1.0 umol/kg (by bolus injection); summary of the method: as §1
Felis catus [9] = assay: Percentage of maximum change in blood pressure in anesthetized cat dosed at 1.2 umol/kg (by bolus injection); summary of the method: as §1
Felis catus [10] = assay: Percentage of maximum change in blood pressure in anesthetized cat dosed at 1.4 umol/kg (by bolus injection); summary of the method: as §1
Felis catus [11] = assay: Percentage of maximum change in blood pressure in anesthetized cat dosed at 1.6 umol/kg (by bolus injection); summary of the method: as §1
Felis catus [12] = assay: % of maximum change of increase in contraction of nictitating membrane in anesthetized cat at 0.2umol/kg, by bolus injection
Felis catus [13] = assay: % of maximum change of increase in contraction of nictitating membrane in anesthetized cat at 0.6umol/kg, by bolus injection
Felis catus [14] = assay: % of maximum change of increase in contraction of nictitating membrane in anesthetized cat at 0.8umol/kg, by bolus injection
Felis catus [15] = assay: % of maximum change of increase in contraction of nictitating membrane in anesthetized cat at 1.0umol/kg, by bolus injection
Felis catus [16] = assay: % of maximum change of increase in contraction of nictitating membrane in anesthetized cat at 1.2umol/kg, by bolus injection
Felis catus [17] = assay: % of maximum change of increase in contraction of nictitating membrane in anesthetized cat at 1.4umol/kg, by bolus injection
Felis catus [18] = assay: % of maximum change of increase in contraction of nictitating membrane in anesthetized cat at 1.6umol/kg, by bolus injection
Felis catus [19] = assay: % of maximum change of increase in contraction of nictitating membrane in anesthetized cat at 1.8umol/kg, by bolus injection
Felis catus [20] = assay: % of maximum change of decrease in HR by vagal stimulation in anesthetized cat at 0.6umol/kg, by bolus injection
Felis catus [21] = assay: % of maximum change of decrease in HR by vagal stimulation in anesthetized cat at 0.8umol/kg, by bolus injection
Felis catus [22] = assay: % of maximum change of decrease in HR by vagal stimulation in anesthetized cat at 1.0umol/kg, by bolus injection
Felis catus [23] = assay: % of maximum change of decrease in HR by vagal stimulation in anesthetized cat at 1.2umol/kg, by bolus injection
Felis catus [24] = assay: % of maximum change of decrease in HR by vagal stimulation in anesthetized cat at 1.4umol/kg, by bolus injection
Felis catus [25] = assay: % of maximum change of decrease in HR by vagal stimulation in anesthetized cat at 1.6umol/kg, by bolus injection
Felis catus [26] = assay: % of maximum change of decrease in HR by vagal stimulation in anesthetized cat at 1.8umol/kg, by bolus injection
Felis catus [27] = assay: Percentage of maximum change of heart rate in anesthetized cat at 0.2umol/kg, by bolus injection; summary of the method: as §1
Felis catus [28] = assay: Percentage of maximum change of heart rate in anesthetized cat at 0.6umol/kg, by bolus injection; summary of the method: as §1
Felis catus [29] = assay: Percentage of maximum change of heart rate in anesthetized cat at 0.8umol/kg, by bolus injection; summary of the method: as §1
Felis catus [30] = assay: Percentage of maximum change of heart rate in anesthetized cat at 1.0umol/kg, by bolus injection; summary of the method: as §1
Felis catus [31] = assay: Percentage of maximum change of heart rate in anesthetized cat at 1.2umol/kg, by bolus injection; summary of the method: as §1
Felis catus [32] = assay: Percentage of maximum change of heart rate in anesthetized cat at 1.4umol/kg, by bolus injection; summary of the method: as §1
Felis catus [33] = assay: Percentage of maximum change of heart rate in anesthetized cat at 1.6umol/kg, by bolus injection; summary of the method: as §1
Felis catus [34] = assay: Percentage of maximum change of heart rate in anesthetized cat at 1.8umol/kg, by bolus injection; summary of the method: as §1
Cavia porcellus [35] = assay: In vivo reversal activity versus ~90% block by rocuronium in guinea pig, expressed as % of maximum reversal at 0.3 umol/kg conc.; summary of the method: as §2
Mus musculus [36] = organism: Mus musculus; assay: In vitro reversal activity versus ~90% block by rocuronium in isolated mouse hemidiaphragm, expressed as % of maximum reversal at 3.6 uM conc.
Mus musculus [37] = organism: Mus musculus; assay: In vitro reversal activity versus ~90% block by rocuronium in isolated mouse hemidiaphragm, expressed as effective conc.
Felis catus [38] = assay: Percentage of maximum change of heart rate in anesthetized cat at 0.4umol/kg, by bolus injection; summary of the method: as §1
Felis catus [39] = assay: Percentage of maximum change in blood pressure in anesthetized cat dosed at 1.8 umol/kg (by bolus injection); summary of the method: as §1
Felis catus [40] = assay: % of maximum change of increase in contraction of nictitating membrane in anesthetized cat at 0.4umol/kg, by bolus injection
Cavia porcellus [41] = assay: In vivo reversal activity versus ~90% block by rocuronium in guinea pig, expressed as % of maximum reversal at 7.3 umol/kg conc.
Summary of the method: (§3)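 Male Dunkin-Hartley guinea pigs (600-900 g) anaesthetized ip with pentobarbitone 10 mg/kg plus urethane 1000 mg/kg, tracheotomized and artificially ventilated. Continuous iv rocuronium bromide infusion (~10 nmol kg-1 min-1) raised until steady-state twitch block of 85-90%. Increasing single iv doses of reversal agent given by a separate catheter. Max reversal is peak twitch recovery versus preblock height at highest dose tested; means ± SEM, n ≥ 2 or single experiment.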

Mus musculus [42] = organism: Mus musculus; assay: In vitro reversal activity versus ~90% block by rocuronium in isolated mouse hemidiaphragm, expressed as % of maximum reversal at 14.4 uM conc.
Mus musculus [43] = organism: Mus musculus; assay: In vitro reversal activity versus ~90% block by rocuronium in isolated mouse hemidiaphragm, expressed as % of maximum reversal at 144 uM conc.
Cavia porcellus [44] = assay: In vivo reversal activity versus ~90% block by rocuronium in guinea pig, expressed as % of maximum reversal at 12 umol/kg conc.; summary of the method: as §3
Cavia porcellus [45] = assay: In vivo reversal activity versus ~90% block by rocuronium in guinea pig, expressed as % of maximum reversal at 10 umol/kg conc.; summary of the method: as §2
Mus musculus [46] = organism: Mus musculus; assay: In vitro reversal activity versus ~90% block by rocuronium in isolated mouse hemidiaphragm, expressed as % of maximum reversal at 18 uM conc.

Compound: O=C([O-])CCSCC1O[C@@H]2O[C@@H]3C(CSCCC(=O)[O-])O[C@H](O[C@@H]4C(CSCCC(=O)[O-])O[C@H](O[C@@H]5C(CSCCC(=O)[O-])O[C@H](O[C@@H]6C(CSCCC(=O)[O-])O[C@H](O[C@@H]7C(CSCCC(=O)[O-])O[C@H](O[C@@H]8C(CSCCC(=O)[O-])O[C@H](O[C@@H]9C(CSCCC(=O)[O-])O[C@H](O[C@H]1C(O)C2O)C(O)C9O)C(O)C8O)C(O)C7O)C(O)C6O)C(O)C5O)C(O)C4O)C(O)C3O.[Na+].[Na+].[Na+].[Na+].[Na+].[Na+].[Na+].[Na+] (some centres not stated)
- BP (Felis catus [1]): -7.3 mmHg
- BP (Felis catus [2]): -6.5 mmHg
- BP (Felis catus [3]): 3.5 mmHg
- BP (Felis catus [4]): -3.3 mmHg
- Decrease (Felis catus [5]): -2.9%
- Decrease (Felis catus [6]): -6.7%
- ED50 (Cavia porcellus [7]): 0.03 µmol/kg
- BP (Felis catus [8]): -3.2 mmHg
- BP (Felis catus [9]): -3.3 mmHg
- BP (Felis catus [10]): -3.3 mmHg
- BP (Felis catus [11]): -5 mmHg
- Max change (Felis catus [12]): 0%
- Max change (Felis catus [13]): 0%
- Max change (Felis catus [14]): 3.7%
- Max change (Felis catus [15]): 8.7%
- Max change (Felis catus [16]): 3.7%
- Max change (Felis catus [17]): 3.7%
- Max change (Felis catus [18]): 3.7%
- Max change (Felis catus [19]): 12.5%
- Decrease (Felis catus [20]): -6.7%
- Decrease (Felis catus [21]): 2.2%
- Decrease (Felis catus [22]): 0%
- Decrease (Felis catus [23]): 0%
- Decrease (Felis catus [24]): 0.7%
- Decrease (Felis catus [25]): 0%
- Decrease (Felis catus [26]): 11%
- HR (Felis catus [27]): -4.1%
- HR (Felis catus [28]): -7.5 beats min-1
- HR (Felis catus [29]): -6.3 beats min-1
- HR (Felis catus [30]): -3.4 beats min-1
- HR (Felis catus [31]): -4 beats min-1
- HR (Felis catus [32]): -3.7 beats min-1
- HR (Felis catus [33]): -6.9 beats min-1
- HR (Felis catus [34]): -14.3 beats min-1
- Max reversal (Cavia porcellus [35]): 92.5%
- Max reversal (Mus musculus [36]): 95.1%
- EC50 (Mus musculus [37]): 1.2 µM
- HR (Felis catus [38]): -5.5 beats min-1
- BP (Felis catus [39]): -5 mmHg
- Max change (Felis catus [40]): 0%

Compound: CNC(=O)CSCC1O[C@@H]2O[C@@H]3C(CSCC(=O)NC)O[C@H](O[C@@H]4C(CSCC(=O)NC)O[C@H](O[C@@H]5C(CSCC(=O)NC)O[C@H](O[C@@H]6C(CSCC(=O)NC)O[C@H](O[C@@H]7C(CSCC(=O)NC)O[C@H](O[C@@H]8C(CSCC(=O)NC)O[C@H](O[C@@H]9C(CSCC(=O)NC)O[C@H](O[C@H]1C(O)C2O)C(O)C9O)C(O)C8O)C(O)C7O)C(O)C6O)C(O)C5O)C(O)C4O)C(O)C3O (some centres not stated)
- ED50 (Cavia porcellus [7]): 1.54 µmol/kg
- Max reversal (Cavia porcellus [41]): 102.2%
- Max reversal (Mus musculus [42]): 79.6%
- EC50 (Mus musculus [37]): 6.4 µM

Compound: O=C([O-])CCSCC1O[C@@H]2O[C@@H]3C(CO)O[C@H](O[C@@H]4C(CO)O[C@H](O[C@@H]5C(CO)O[C@H](O[C@@H]6C(CO)O[C@H](O[C@@H]7C(CO)O[C@H](O[C@@H]8C(CO)O[C@H](O[C@@H]9C(CO)O[C@H](O[C@H]1C(O)C2O)C(O)C9O)C(O)C8O)C(O)C7O)C(O)C6O)C(O)C5O)C(O)C4O)C(O)C3O.[Na+] (some centres not stated)
- ED50 (Cavia porcellus [7]): 1.3 µmol/kg
- Max reversal (Mus musculus [43]): 94.5%
- Max reversal (Cavia porcellus [44]): 100.6%
- EC50 (Mus musculus [37]): 17.2 µM

Compound: C[C@H](CSCC1O[C@@H]2O[C@@H]3C(CSC[C@H](C)C(=O)N4CCCC4C(=O)[O-])O[C@H](O[C@@H]4C(CSC[C@@H](C)C(=O)N5CCCC5C(=O)[O-])O[C@H](O[C@@H]5C(CSC[C@@H](C)C(=O)N6CCCC6C(=O)[O-])O[C@H](O[C@@H]6C(CSC[C@H](C)C(=O)N7CCCC7C(=O)[O-])O[C@H](O[C@@H]7C(CSC[C@@H](C)C(=O)N8CCCC8C(=O)[O-])O[C@H](O[C@@H]8C(CSC[C@H](C)C(=O)N9CCCC9C(=O)[O-])O[C@H](O[C@@H]9C(CSC[C@@H](C)C(=O)N%10CCCC%10C(=O)[O-])O[C@H](O[C@H]1C(O)C2O)C(O)C9O)C(O)C8O)C(O)C7O)C(O)C6O)C(O)C5O)C(O)C4O)C(O)C3O)C(=O)N1CCCC1C(=O)[O-].[Na+].[Na+].[Na+].[Na+].[Na+].[Na+].[Na+].[Na+] (some centres not stated)
- ED50 (Cavia porcellus [7]): 1.49 µmol/kg
- Max reversal (Cavia porcellus [45]): 103.6%
- Max reversal (Mus musculus [46]): 35.7%
- EC50 (Mus musculus [37]): 33.9 µM
